# Assay: Cmax in C57BL/6 mouse at 10 mg/kg, po administered via gavage by LC/MS-MS analysis
# Format: ADME, organism-based
# Design: dose 10 mg/kg, route oral
# Settings: in vivo
# How it was run: (§1)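 Male C57BL/6 mice aged 9–12 weeks received a single 10 mg/kg oral gavage bolus. The vehicle was methylcellulose 90–91%, Tween 80 2–3% and DMSO 6–8% (v/v). Tail-tip blood was drawn into heparinized capillaries and spun at 2000g for 10 min. Plasma was extracted with acetonitrile:methanol (9:1) and quantified by LC–MS/MS against spiked plasma standards (1–100 ng). n = 3.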
row,Cmax [µM],SMILES
1,3.4,CCCCOc1ccc(Nc2nc3nonc3nc2O)cc1
2,12,CCCCc1ccc(Nc2nc3nonc3nc2O)cc1

# The remaining lines, values behind:
row,SMILES,Cmax [µM]
1,CC(C)(C)c1ccc(Nc2nc3nonc3nc2O)cc1,22.3
2,Oc1nc2nonc2nc1Nc1ccc2ccccc2c1,12.5

# Assay: Cmax in Swiss albino mouse at 10 mg/kg, po administered via gavage by LC/MS-MS analysis
# Format: ADME, organism-based
# Design: dose 10 mg/kg, route oral
# Settings: in vivo
# How it was run: (§2)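 Swiss Albino mice were given 10 mg/kg by oral gavage in a triturated Tween 80/0.5% (w/v) methylcellulose formulation, with three replicates per time point. Plasma was precipitated with acetonitrile containing telmisartan internal standard and analyzed by LC–MS/MS using transition m/z 286 → 125. Concentrations came from a standard curve (1–1000 ng/mL).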
row,Cmax [µM],SMILES
1,18,Oc1nc2nonc2nc1NC12CC3CC(CC(C3)C1)C2

# Assay: Solubility of compound in PBS at pH 7.4
# Format: physicochemical
# Settings: buffer
row,solubility [µM],SMILES
1,< 10,Fc1cccc(Nc2nc3nonc3nc2Nc2ccccc2F)c1

# Assay: Half life in C57BL/6 mouse at 10 mg/kg, po administered via gavage by LC/MS-MS analysis
# Format: ADME, organism-based
# Settings: in vivo
# How it was run: as §1
row,half-life [min],SMILES
1,18,CCCCOc1ccc(Nc2nc3nonc3nc2O)cc1
2,42,CCCCc1ccc(Nc2nc3nonc3nc2O)cc1

# More lines, now with the values behind:
row,SMILES,half-life [min]
1,CC(C)(C)c1ccc(Nc2nc3nonc3nc2O)cc1,36
2,Oc1nc2nonc2nc1Nc1ccc2ccccc2c1,24

# Assay: Induction of mitochondrial uncoupling in rat L6 cells assessed as increase in oxygen consumption rate incubated for 90 mins by Seahorse XF analyzer based assay
# Format: mitochondria, Mitochondria
# Settings: not given
row,EC50 [µM],SMILES
1,3.7,CCCCOc1ccc(Nc2nc3nonc3nc2O)cc1
2,25.2,CCc1cccc(Nc2nc3nonc3nc2O)c1
3,32.8,Cc1ccc(C(F)(F)F)cc1Nc1nc2nonc2nc1O
4,4.6,Cc1cc(OC(F)(F)F)ccc1Nc1nc2nonc2nc1O
5,38.6,Oc1nc2nonc2nc1Nc1ccc(F)cc1
6,4.7,CCCCCCc1ccc(Nc2nc3nonc3nc2O)cc1
7,23.4,Oc1nc2nonc2nc1Nc1cc(F)cc(F)c1
8,1.4,Oc1nc2nonc2nc1Nc1ccc(OC(F)(F)F)cc1Cl
9,2.6,Oc1nc2nonc2nc1Nc1ccc(C(F)(F)F)cc1F
10,1.1,CCCCc1ccc(Nc2nc3nonc3nc2O)c(F)c1
11,4.2,Oc1nc2nonc2nc1Nc1ccc(OCCCC(F)(F)F)c(F)c1
12,6.3,Oc1nc2nonc2nc1Nc1ccccc1Cl
13,12.5,Oc1nc2nonc2nc1Nc1ccccc1F
14,2.3,CCCCOc1cccc(Nc2nc3nonc3nc2O)c1
15,1.5,CCCCCc1ccc(Nc2nc3nonc3nc2O)c(F)c1
16,31.2,Oc1nc2nonc2nc1Nc1cccc(F)c1
17,11.6,Oc1nc2nonc2nc1Nc1ccc(C(F)(F)F)c(F)c1
18,> 100,Cc1cccc(C)c1Nc1nc2nonc2nc1O
19,2.3,Oc1nc2nonc2nc1Nc1ccc(OC(F)(F)F)cc1F
20,3.8,COc1cc(OC(F)(F)F)ccc1Nc1nc2nonc2nc1O
21,9.7,Oc1nc2nonc2nc1Nc1cccc(F)c1F
22,2.4,CCCCCc1ccc(Nc2nc3nonc3nc2O)cc1
23,2.1,CCCCc1ccc(Nc2nc3nonc3nc2O)cc1
24,3,Cc1ccc(Nc2nc3nonc3nc2O)cc1C
25,3.3,CCCCCCc1ccc(Nc2nc3nonc3nc2O)c(F)c1
26,10.7,CCc1ccc(Nc2nc3nonc3nc2O)cc1
27,6.7,CCc1ccc(Nc2nc3nonc3nc2O)c(F)c1
28,4.9,Oc1nc2nonc2nc1Nc1cccc(C(F)(F)F)c1F

# The remaining lines, values behind:
row,SMILES,EC50 [µM]
1,Oc1nc2nonc2nc1Nc1ccc(OCC(F)(F)F)c(C(F)(F)F)c1,4
2,Oc1nc2nonc2nc1Nc1ccc(OCC(F)(F)F)cc1,42.3
3,Oc1nc2nonc2nc1Nc1ccccc1,66.7
4,Oc1nc2nonc2nc1Nc1ccc(SC(F)(F)F)cc1,1.4
5,Oc1nc2nonc2nc1NC(c1ccccc1)c1ccccc1,38.3
6,Oc1nc2nonc2nc1Nc1ccc(OCc2ccccc2)cc1,2.4
7,CC(C)(C)c1ccc(Nc2nc3nonc3nc2O)cc1,3.9
8,Oc1nc2nonc2nc1Nc1ccc(Cl)cc1,11.7
9,Oc1nc2nonc2nc1Nc1ccc2ccccc2c1,4
10,Oc1nc2nonc2nc1Nc1ccc(OC(F)F)cc1,20.6
11,CC(=O)c1ccc(Nc2nc3nonc3nc2O)cc1,93.7
12,CC(C)(C#N)c1ccc(Nc2nc3nonc3nc2O)cc1,35.7
13,Oc1nc2nonc2nc1Nc1cccc(OCc2ccc(C(F)(F)F)cc2)c1,3
14,O=[N+]([O-])c1cc(Nc2nc3nonc3nc2O)ccc1OC(F)(F)F,53.5
15,Oc1nc2nonc2nc1NC1C2CC3CC(C2)CC1C3 (stereo not drawn),22.8
16,Oc1nc2nonc2nc1Nc1ccc(C(F)(F)F)cc1,10.4
17,Oc1nc2nonc2nc1Nc1cccc(C(F)(F)F)c1,13.3
18,Oc1nc2nonc2nc1Nc1cc(C(F)(F)F)cc(C(F)(F)F)c1,4.5
19,Oc1nc2nonc2nc1Nc1ccc2c(c1)OCO2,46.9
20,Oc1nc2nonc2nc1Nc1ccc2c(c1)OC(F)(F)O2,7.6
21,COc1cccc(Nc2nc3nonc3nc2O)c1,75.4
22,Oc1nc2nonc2nc1Nc1cccc2ccccc12,20.4
23,Oc1nc2nonc2nc1Nc1ccc(OC(F)(F)F)c(Cl)c1,3
24,Cc1cc(Nc2nc3nonc3nc2O)ccc1OCC(F)(F)F,7
25,Oc1nc2nonc2nc1Nc1ccc(S(F)(F)(F)(F)F)cc1,3.9

row,SMILES,EC50 [µM]
1,Cc1ccc(Nc2nc3nonc3nc2O)cc1,51.9
2,Fc1cccc(Nc2nc3nonc3nc2Nc2ccccc2F)c1,0.19
3,Oc1nc2nonc2nc1NC12CC3CC(CC(C3)C1)C2,7
4,CC12CC3CC(C)(C1)CC(Nc1nc4nonc4nc1O)(C3)C2,2
5,CC(Nc1nc2nonc2nc1O)C12CC3CC(CC(C3)C1)C2 (stereo not drawn),4.9
6,CC(C)(C)c1cccc(Nc2nc3nonc3nc2O)c1,2.2
7,Oc1nc2nonc2nc1Nc1cc(C(F)(F)F)ccc1F,5.1
8,Oc1nc2nonc2nc1Nc1ccc(OC(F)(F)C(F)F)cc1,7
9,Oc1nc2nonc2nc1Nc1ccc(OCC2CC2)c(C(F)(F)F)c1,1.8
10,Oc1nc2nonc2nc1Nc1ccccc1OC(F)(F)F,7.1
11,Oc1nc2nonc2nc1NCc1ccc(OC(F)(F)F)cc1,13.4
12,Oc1nc2nonc2nc1Nc1ccc(OC(F)(F)F)c(F)c1,2.9
13,Oc1nc2nonc2nc1Nc1ccccc1C(F)(F)F,10.6
14,Cc1ccc(CNc2nc3nonc3nc2O)cc1,53.2
15,Oc1nc2nonc2nc1Nc1ccc(C(O)(C(F)(F)F)C(F)(F)F)cc1,34
16,Oc1nc2nonc2nc1Nc1cccc(OC(F)(F)F)c1,5.1
17,Oc1nc2nonc2nc1NCCC(F)(F)F,110
18,CCCCCCCCNc1nc2nonc2nc1O,3.4
19,Oc1nc2nonc2nc1NCCc1ccccc1,65.5
20,Oc1nc2nonc2nc1Nc1ccc(OCCCC(F)(F)F)c(C(F)(F)F)c1,2.1
21,Oc1nc2nonc2nc1Nc1ccc(OCC(F)(F)F)c(F)c1,10.4
22,Oc1nc2nonc2nc1Nc1ccc(OC(F)(F)Cl)cc1,1.9
23,Oc1nc2nonc2nc1Nc1cccc(S(F)(F)(F)(F)F)c1,3.7
24,Cc1cc(C)c(Nc2nc3nonc3nc2O)c(C)c1,113

# Assay: Half life in Swiss albino mouse at 10 mg/kg, po administered via gavage by LC/MS-MS analysis
# Format: ADME, organism-based
# Settings: in vivo
# How it was run: as §2
row,half-life [min],SMILES
1,66,Oc1nc2nonc2nc1NC12CC3CC(CC(C3)C1)C2
